Assay outcomes (PubChem BioAssay)
Sampled rows, rich in hits. Any-hit rate of the full collection: about 1.9%.
Tb MetRS inh: blocks T. brucei methionyl-tRNA synthetase activity; inhibition, % at 11.9 µM; purified T. brucei MetRS, ATP depletion, Kinase-Glo luminescence; 360,000 tested, 0.4% active;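 active = inhibition above a per-plate cutoff of the control wells' mean inhibition plus 3 SD, cut at about 5.5% in these data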;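 also: 0% = DMSO wells median and 100% = median of wells with control inhibitor compound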
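Assay system: T. brucei methionyl-tRNA synthetase, purified | Medium: HEPES buffer with MgCl2, KCl, DTT, spermine, BSA, pyrophosphatase | Compound: 11.9 µM single point | Incubation: 15 min enzyme-compound preincubation, 2 h reaction, 10 min detection, 25 °C | Measured by: Kinase-Glo luciferase luminescence reporting remaining unconsumed ATP | Measure: % inhibition normalized to control-well medians | Replication: Singlicate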
PLCb3 inh: PLC-beta3 (human) inhibition, primary screen; inhibition, % at 12.2 µM; Purified PLC-beta3, fluorogenic substrate, fluorescence; 370,000 tested, 0.18% active; AID 720704; in the data active = inhibition above about 11%;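 also: 0% = median of compound wells on plate and 100% = full blocker control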
HGIII-sPLA2 inh: Inhibits HGIII-sPLA2 liposome hydrolysis, primary screen; QFRET BODIPY PC-A2 liposome hydrolysis, fluorescence; inhibition, % at 12.2 µM; 370,000 tested, 0.56% active; AID 743126;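 active = inhibition above mean plus 3 SD of compounds lying within the high and low control bounds, cut at about 19% in these data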;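 also: 0% = median of test compound wells and 100% = no enzyme DMSO wells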
Target sequence (Q9NZ20 whole entry, looked up): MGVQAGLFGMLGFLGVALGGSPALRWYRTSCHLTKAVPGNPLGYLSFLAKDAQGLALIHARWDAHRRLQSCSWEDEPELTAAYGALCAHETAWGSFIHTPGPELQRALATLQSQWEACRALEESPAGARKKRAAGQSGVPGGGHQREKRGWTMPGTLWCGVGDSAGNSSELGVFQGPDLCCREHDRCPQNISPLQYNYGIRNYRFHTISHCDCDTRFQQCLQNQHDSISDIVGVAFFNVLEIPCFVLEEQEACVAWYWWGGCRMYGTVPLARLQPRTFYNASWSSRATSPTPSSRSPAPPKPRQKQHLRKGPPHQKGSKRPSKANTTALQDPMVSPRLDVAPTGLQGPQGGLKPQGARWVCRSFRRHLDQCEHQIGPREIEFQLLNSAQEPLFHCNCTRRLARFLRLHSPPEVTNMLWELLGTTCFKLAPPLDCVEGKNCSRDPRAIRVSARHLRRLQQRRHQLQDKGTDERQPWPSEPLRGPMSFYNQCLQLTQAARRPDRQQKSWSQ
PLCg1 inh: inhibitors of human phospholipase C gamma1; 370,000 tested, 0.84% active; P19174; purified PLC-gamma1, fluorogenic substrate, fluorescence; inhibition, % at 12.2 µM; in the data active = inhibition above about 9.5%
sPLA2 confirm: human GIII-sPLA2 inhibition, confirmation; shares compounds with HGIII-sPLA2 inh; recombinant hGIII-sPLA2, BODIPY PC-A2 QFRET fluorescence; inhibition, % at 12.2 µM; 2,000 tested, 34% active;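 active = mean inhibition across triplicates above the hit cutoff set in the earlier primary screen, cut at about 19% in these data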;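 also: 0% = enzyme with DMSO and 100% = DMSO wells lacking enzyme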
BODIPY interf: optically interferes with 535nm fluorescence in sPLA2 counter-screen; shares compounds with HGIII-sPLA2 inh; BODIPY FL product fluorescence interference, QFRET; inhibition, % at 12.2 µM; 2,000 tested, 8.5% active; AID 743282;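 active = average inhibition above the solvent-only control mean plus 3 SD, cut at about 6% in these data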;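 also: 0% = DMSO with substrate plus product and 100% = DMSO with substrate alone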
* marks the source's active call; other numbers are inactive results; / = no result given.

SMILES	Tb MetRS inh	PLCb3 inh	HGIII-sPLA2 inh	PLCg1 inh	sPLA2 confirm	BODIPY interf
Cc1cnc(NC(=O)CSc2nnc(C)n2N)s1	-0.9	-2.4	21.8*	-2.0	-1.3	-5.2
CCCNC(=S)Nc1ccc(CC(=O)OC)cc1	-0.8	1.2	24.3*	3.8	8.2	-4.7
CCOC(=O)N1CCN(S(=O)(=O)c2ccc(C(=O)NNc3nc4cc(C)cc(C)c4s3)cc2)CC1	-0.7	/	/	/	/	/
COC(=O)C1=C(C)NC(C)=C(C(=O)OC)C(N2C(=O)CCC2=O)C1 (stereo not given)	/	0.9	0.3	1.9	/	/
Cc1cc(-c2cc(NC(=O)Cc3c[nH]c4ccccc34)ccc2Nc2cccnc2)ccc1F	/	-1.1	-18.0	-0.3	/	/
COc1ccccc1NC(=S)NNC(=O)c1ccccc1Br	-0.6	-2.2	22.1*	1.2	19.0	-0.3
CC1=NN(c2ccccc2)C(=O)/C1=C/C=C/c1ccc(N(C)C)cc1	-0.1	-0.3	22.9*	4.4	43.6*	9.7*
O=C(CN1CCN(c2ccccc2F)CC1)Nc1ccccc1F	-1.0	1.7	7.7	3.5	/	/
CCCCn1c(NCc2ccccc2O)nc2ccccc21	3.1	2.9	-13.4	-1.2	/	/
O=C(NCCCN1CCCC1=O)c1ccc(CNS(=O)(=O)c2ccc(F)cc2)cc1	0.0	9.4	71.6*	7.4	-1.1	-10.2
CC(CCC(=O)NN)C1CCC2C3CCC4CC(O)CCC4(C)C3CCC12C (stereo not given)	-0.3	0.6	1.6	0.4	/	/
CCOc1ccc(CCNC(=O)CCc2nc3ccccc3[nH]2)cc1OCC	3.4	-4.4	-2.2	-1.4	/	/
COc1cccc(C(=O)N2CCC(Oc3cccnc3)CC2)c1	/	2.2	-1.4	1.4	/	/
O=[N+]([O-])c1ccccc1C=NNC(=S)NN=Cc1ccccc1[N+](=O)[O-]	1.1	-0.8	23.7*	2.8	48.6*	7.3*
Cc1ccc(C(=O)Nc2nc(C(N)Cc3ccc(C(F)(F)F)cc3)cs2)cc1 (stereo not given)	0.0	-0.5	22.8*	1.5	4.7	-2.8
O=C(NCCCN1CCCC1=O)c1ccc(S(=O)(=O)Nc2ccccc2F)cc1	-0.3	-6.7	2.7	-9.4	/	/
Cc1cc(C)cc(C(=O)OCCN(C)C2CN(Cc3cn(Cc4ccc([N+](=O)[O-])cc4)nn3)S(=O)(=O)C2)c1 (stereo not given)	/	2.2	-9.1	-0.7	/	/
COc1ccc(CCNC(=O)Cc2ccccc2)cc1OC	-0.7	-4.2	0.3	-0.8	/	/
Cc1cccc(CNc2ncnc3[nH]ncc23)c1	-0.2	-8.3	-2.3	-4.9	/	/
Cc1cccc(OCCNc2cc(N3CCOCC3)ccc2[N+](=O)[O-])c1	-0.6	1.1	19.3*	1.9	-1.9	-15.7
Cc1nc2ccccc2n1Cc1ccc(Cl)cc1	-0.9	-4.7	5.9	0.0	/	/
Cc1cccc(NC(=S)NNC(=O)c2ccccc2Br)c1	-0.5	3.8	31.1*	0.2	25.8*	2.3
Cc1cccc(NC(=S)NNC(=O)c2ccccc2OC(F)F)c1	-0.5	-1.4	23.3*	1.8	35.6*	-4.0
O=C(NNC(=S)Nc1ccc(Cl)c(Cl)c1)c1ccccn1	-0.7	-51.2	32.3*	-42.9	41.8*	6.5*
N#CC(C#N)c1ccnc2ccccc12	-0.1	2.0	19.4*	0.9	6.6	-2.1
SMILES	Tb MetRS inh	PLCb3 inh	HGIII-sPLA2 inh	PLCg1 inh	sPLA2 confirm	BODIPY interf
Oc1ccc(Oc2ccccc2F)c2cccnc12	/	-4.1	25.4*	-0.2	26.0*	-2.5
Cc1[nH][nH]c(=O)c1C=Nc1ccc(C(F)(F)F)cc1	-0.6	2.5	4.5	0.3	/	/
CCCCOCCCNC(=O)C[C@@H]1C(=O)N2CCCC3=C2[C@@]1(C(=O)OC)CCCC3	/	2.2	3.1	-1.7	/	/
CCCC/C=C1/[C@H](c2ccc(Cl)cc2)N(Cc2ccc3c(c2)OCO3)C2=N[C@H](c3ccccc3)CC(=O)N21	/	-2.6	-2.2	-3.6	/	/
C[C@]12Cc3ccccc3C1CC1=N[C@@H](C3CCCCC3)O[C@@]13C[C@@H]2C(=O)N3C1CCN(Cc2ccccc2)CC1 (stereo not given in full)	/	2.4	-2.8	-2.0	/	/
CCc1ccccc1NC(=S)NC1CC2CCC(C1)N2Cc1ccco1 (stereo not given)	-1.6	-1.9	21.0*	4.5	13.6	-7.8
COc1cc(-c2nnc(SCC(=O)c3ccccc3)o2)cc(OC)c1OC	-1.7	-2.6	-50.4	0.2	/	/
CC(C)CNC(=O)OCc1cn(Cc2cccc(F)c2F)nn1	/	0.4	7.4	-0.5	/	/
CCCCNc1c(-c2ccc(SC(C)CC)cc2)nc2ccc(Cl)cn12 (stereo not given)	-1.4	-367.8	22.6*	-244.2	-7.8	-6.9
CC(=O)NCCc1nc2ccccc2[nH]1	-0.5	1.6	2.2	2.1	/	/
COc1ccc(-n2c(-c3cc(-c4ccccc4)sc3N)n[nH]c2=S)cc1	-0.1	-8.1	26.8*	-3.0	21.3*	10.3*
Cc1ccc2c(c1)C(=O)C(=O)N2Cc1ccc(Cl)cc1	-0.1	-4.6	20.8*	-4.2	23.0*	0.8
CN1C(=O)c2cc(NC(=O)C3CCCCC3)ccc2OC[C@H]2O[C@@H](CC(=O)NC3CCCC3)CC[C@H]21	/	0.7	1.4	0.9	/	/
CN(CCc1ccccc1)C(=O)c1ccc2c(c1)ncn2C1CCCCC1	/	-2.0	-0.6	2.4	/	/
CCOC(=O)c1c(C)[nH]c(C)c1S(=O)(=O)NCCc1ccc(SC)cc1	0.1	-3.3	-5.2	3.5	/	/
C#CCN(CC=C)Cc1ccc(OC)cc1OC	/	0.2	2.8	-0.1	/	/
CCC(=O)N(c1ccccc1)C1CCN(C(=O)C(Cc2ccccc2)NC(C)=O)CC1 (stereo not given)	/	0.7	4.7	-0.1	/	/
CCCC(=O)N(c1ccc(OC)cc1)C1C=CS(=O)(=O)C1 (stereo not given)	0.3	4.1	3.8	-0.3	/	/
CCOC(=O)c1sc(NC(=S)NC(=O)C2CC2)cc1C	0.2	-0.3	21.2*	0.0	6.5	-3.2
Cc1ccc(NC(=S)NNC(=O)c2cnccn2)cc1	/	0.7	30.4*	-0.8	27.4*	0.4
Cc1cccc2sc(NNC(=O)c3ccc(S(=O)(=O)N4CCc5ccccc5C4)cc3)nc12	-0.1	-84.3	40.8*	-78.5	42.5*	7.8*
Cc1ccc(Cn2cc(CN(C3CC3)S(=O)(=O)c3ccccc3Br)nn2)cc1	/	-0.6	-5.3	-0.1	/	/
O=C(C(=O)N1CCOCC1)c1c[nH]c2ccccc12	0.1	5.3	-1.4	0.2	/	/
O=C(Nc1cccnc1N1CCOCC1)c1cccs1	-0.1	-7.7	21.6*	2.6	0.2	-5.1
COc1ccccc1N(C)S(=O)(=O)c1ccc(C(=O)NNC(=O)c2ccccc2O)cc1	0.3	1.4	20.1*	-1.9	2.0	1.0
